Measurements of several laboratories.
Protocols differ between the studies behind these lines.
Tyrosine-protein phosphatase YopH: Tyrosine-protein phosphatase YopH (Yersinia enterocolitica, UniProt P15273)
BCHE: Cholinesterase (BCHE, Equus caballus, UniProt P81908)

Compound | target | assay | conditions | measurement | value
O=S(=O)([O-])[O-].[O]=[V+2] | Tyrosine-protein phosphatase YopH | enzyme activity, inhibitor | 25 µM | inhibition | 99.7%
CCN(CC)CCCC[C@H](NC(=O)[C@H](CC(C)C)NC(=O)[C@H](C)NC(=O)[C@H](Cc1ccccc1)NC(=O)c1ccc(C(C)(C)C)cc1)C(=O)N[C@@H](CO)C(=O)OC | Transcription initiation factor TFIID subunit 1, BD2 (TAF1, Homo sapiens, UniProt P21675) | thermal stability, DSF | 25 µM | ΔTm | 0.62 °C
[O]=[V]([S]c1cccc[n+]1[O-])[S]c1cccc[n+]1[O-] | Tyrosine-protein phosphatase YopH | enzyme activity, inhibitor | 25 µM | inhibition | 99.5%
Nc1ncc(-c2nc(N3CCOCC3)nc(N3CCOCC3)n2)c(C(F)F)n1 | Ribosomal protein S6 kinase alpha-3, C-terminal kinase domain (RPS6KA3, Homo sapiens, UniProt P51812) | binding, competition with immobilised ligand | 10 µM | remaining binding | 84%
COc1cc2c(cc1OC)C(=O)N(CC1CCNCC1)C2 | BCHE | enzyme activity, inhibitor, Ellman | 1 µM | inhibition | 6.8%
COc1ncccc1-c1cnn2ccc(N3CCN(C(=O)OC(C)C)CC3)nc12 | Serine/threonine-protein kinase MRCK alpha (CDC42BPA, Homo sapiens, UniProt Q5VT25) | binding, competition with immobilised ligand | 1 µM | remaining binding | 72%
COc1cc2c(cc1OC)C(=O)N(CC1CCN(CC3CCNC3)CC1)C2 (centres unmarked) | BCHE | enzyme activity, inhibitor, Ellman | 1 µM | inhibition | -13.6%
C#Cc1n[nH]c2c(-c3cn(C(C)c4ccccn4)c(=O)[nH]c3=O)cc(F)cc12 (centres unmarked) | Mitogen-activated protein kinase kinase kinase 9 (MAP3K9, Homo sapiens, UniProt P80192) | enzyme activity, inhibitor | 1 µM | inhibition | 5%
